# Structures can show the parent of a compound that is named as a salt. Calls of active or inactive are those of the source. The rule behind the calls is not given here.
# Tests used:
# Escherichia coli [1] = assay: Antimicrobial activity against Escherichia coli NCTC 11954 producing penicillinase assessed as inhibition of microbial growth incubated for 24 hrs by microbroth dilution method; assay type: functional
# Outline: (§1)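 Bacteria were grown in suitable medium at 37 °C for 24 h and adjusted to 0.5 McFarland. Compound DMSO stocks were two-fold serially diluted in broth, and 10^6 inoculum was added. Plates were incubated at 37 °C for 24 h and read at A625. MIC is the lowest concentration showing no viability. Fluoroquinolone positive controls, DMSO negative, sterility and growth controls were included; triplicate.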
# Escherichia coli [2] = assay: Antimicrobial activity against Escherichia coli ATCC 8739 assessed as inhibition of microbial growth incubated for 24 hrs by microbroth dilution method; assay type: functional; outline: as §1
# Escherichia coli [3] = assay: Antimicrobial activity against Escherichia coli O157:H7 assessed as inhibition of microbial growth incubated for 24 hrs by microbroth dilution method; assay type: functional
# Escherichia coli [4] = assay: Antimicrobial activity against fluoroquinolone-resistant Escherichia coli assessed as inhibition of microbial growth incubated for 24 hrs by microbroth dilution method; assay type: functional
# Salmonella enterica = assay: Antimicrobial activity against Salmonella enterica ATCC 13312 assessed as inhibition of microbial growth incubated for 24 hrs by microbroth dilution method; assay type: functional; outline: as §1
# Pseudomonas aeruginosa = assay: Antimicrobial activity against Pseudomonas aeruginosa ATCC 9627 assessed as inhibition of microbial growth incubated for 24 hrs by microbroth dilution method; assay type: functional; outline: as §1
# Staphylococcus aureus [5] = assay: Antimicrobial activity against methicillin-resistant Staphylococcus aureus ATCC 33591 assessed as inhibition of microbial growth incubated for 24 hrs by microbroth dilution method; assay type: functional
# Staphylococcus aureus [6] = assay: Antimicrobial activity against methicillin-sensitive Staphylococcus aureus ATCC 9253 assessed as inhibition of microbial growth incubated for 24 hrs by microbroth dilution method; assay type: functional; outline: as §1
# Listeria monocytogenes = assay: Antimicrobial activity against Listeria monocytogenes ATCC 19115 assessed as inhibition of microbial growth incubated for 24 hrs by microbroth dilution method; assay type: functional; outline: as §1
# Candida albicans = assay: Antifungal activity against Candida albicans ATCC 10231 assessed as reduction in fungal growth incubated for 48 hrs by broth microdilution method; assay type: functional
# Aspergillus flavus = assay: Antifungal activity against Aspergillus flavus ATCC 9643 assessed as reduction in fungal growth incubated for 48 hrs by broth microdilution method; assay type: functional
# Outline: (§2)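 Conidia were harvested from cultures grown on malt extract agar at 30 °C for 7 d and counted by hemocytometer (mean of three counts). Stock suspensions were diluted 1:50 in malt extract broth. Compounds were made as 4.0 mg/mL DMSO stocks and two-fold serially diluted in broth. Plates were incubated at 30 °C for 48 h and read at A405. MIC is the lowest concentration with no viability. Fluconazole was the positive control, DMSO the vehicle; triplicate.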
# Fusarium solani = assay: Antifungal activity against Fusarium solani ATCC 36031 assessed as reduction in fungal growth incubated for 48 hrs by broth microdilution method; assay type: functional; outline: as §2
# Stachybotrys chartarum [7] = assay: Antifungal activity against Stachybotrys chartarum IBT 7711 assessed as reduction in fungal growth incubated for 48 hrs by broth microdilution method; assay type: functional; outline: as §2
# Penicillium chrysogenum = assay: Antifungal activity against Penicillium chrysogenum ATCC 10106 assessed as reduction in fungal growth incubated for 48 hrs by broth microdilution method; assay type: functional; outline: as §2
# L6 = assay: Cytotoxicity against rat L6 cells assessed as inhibition of cell viability incubated for 24 hrs by MTT assay; assay type: cell-based; conditions: L6, 24 h
# Outline: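 L6 rat myoblasts were grown in glucose-DMEM with 10% FBS, 1 mM L-glutamine, penicillin and streptomycin at 37 °C in 5% CO2. They were seeded at 2 × 10^4 cells/well and allowed to attach for 24 h. Cells were exposed to graded concentrations for 24 h, with 0.1% DMSO as vehicle. MTT (0.5 mg/mL) was added for 4 h, formazan was dissolved in DMSO, and A570 was read. Viability is given relative to vehicle. IC50 came from dose-effect curves; triplicate.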
# Escherichia coli [8] = assay: Potency index, ratio of norfloxacin MIC to test compound MIC for fluoroquinolone-resistant Escherichia coli measured after 24 hrs by microbroth dilution method; assay type: functional
# Stachybotrys chartarum [9] = assay: Potency index, ratio of fluconazole MIC to test compound MIC for Stachybotrys chartarum IBT 7711 measured after 48 hrs by broth microdilution method; assay type: functional
# Escherichia coli [10] = assay: Potency index, ratio of ciprofloxacin HCl MIC to test compound MIC for fluoroquinolone-resistant Escherichia coli measured after 24 hrs by microbroth dilution method; assay type: functional
smiles,measurement,setting,value
CCn1cc(C(=O)N[C@H]2C(OC(C)=O)O[C@H](COC(C)=O)[C@@H](OC(C)=O)[C@@H]2OC(C)=O)c(=O)c2cc(F)c(N3CCN(C(C)=O)CC3)cc21 (stereo not given in full),MIC,Escherichia coli [1],181 µM
same,MIC,Escherichia coli [2],inactive
same,MIC,Escherichia coli [3],45.3 µM
same,MIC,Escherichia coli [4],136 µM
same,MIC,Salmonella enterica,11.3 µM
same,MIC,Pseudomonas aeruginosa,inactive
same,MIC,Staphylococcus aureus [5],362 µM
same,MIC,Staphylococcus aureus [6],inactive
same,MIC,Listeria monocytogenes,inactive
same,MIC,Candida albicans,5.6 µM
same,MIC,Aspergillus flavus,362 µM
same,MIC,Fusarium solani,181 µM
same,MIC,Stachybotrys chartarum [7],45.3 µM
same,MIC,Penicillium chrysogenum,45.3 µM
same,IC50,L6,5.32 µM
same,Ratio,Escherichia coli [8],2
same,Ratio,Stachybotrys chartarum [9],2
CC(=O)N1CCN(c2cc3c(cc2F)c(=O)c(C(=O)N[C@H]2C(O)O[C@H](CO)[C@@H](O)[C@@H]2O)cn3C2CC2)CC1 (stereo not given in full),MIC,Escherichia coli [1],inactive
same,MIC,Escherichia coli [2],inactive
same,MIC,Escherichia coli [3],234 µM
same,MIC,Escherichia coli [4],702 µM
same,MIC,Salmonella enterica,inactive
same,MIC,Pseudomonas aeruginosa,inactive
same,MIC,Staphylococcus aureus [5],inactive
same,MIC,Staphylococcus aureus [6],inactive
same,MIC,Listeria monocytogenes,inactive
same,MIC,Candida albicans,inactive
same,MIC,Aspergillus flavus,234 µM
same,MIC,Fusarium solani,468 µM
same,MIC,Stachybotrys chartarum [7],468 µM
same,MIC,Penicillium chrysogenum,234 µM
same,IC50,L6,4.03 µM
OC(Cn1cncn1)(Cn1cncn1)c1ccc(F)cc1F [FLUCONAZOLE],MIC,Candida albicans,408 µM
same,MIC,Aspergillus flavus,51 µM
same,MIC,Fusarium solani,102 µM
same,MIC,Stachybotrys chartarum [7],102 µM
same,MIC,Penicillium chrysogenum,204 µM
O=C(O)c1cn(C2CC2)c2cc(N3CCNCC3)c(F)cc2c1=O [CIPROFLOXACIN HYDROCHLORIDE],MIC,Salmonella enterica,< 5.2 µM
same,MIC,Pseudomonas aeruginosa,< 5.2 µM
same,MIC,Staphylococcus aureus [5],< 5.2 µM
same,MIC,Staphylococcus aureus [6],< 5.2 µM
same,MIC,Listeria monocytogenes,0.5 µM
same,MIC,Candida albicans,0.3 µM
same,MIC,Aspergillus flavus,inactive
same,MIC,Fusarium solani,< 10.6 µM
same,MIC,Stachybotrys chartarum [7],85 µM
same,MIC,Penicillium chrysogenum,< 10.6 µM
CCn1cc(C(=O)O)c(=O)c2cc(F)c(N3CCNCC3)cc21 [NORFLOXACIN],MIC,Escherichia coli [1],24.4 µM
same,MIC,Escherichia coli [2],48.9 µM
same,MIC,Escherichia coli [3],< 5.9 µM
same,MIC,Escherichia coli [4],294 µM
same,MIC,Salmonella enterica,< 5.9 µM
same,MIC,Pseudomonas aeruginosa,98 µM
same,MIC,Staphylococcus aureus [5],24.4 µM
same,MIC,Staphylococcus aureus [6],24.4 µM
same,MIC,Listeria monocytogenes,< 5.9 µM
same,MIC,Candida albicans,< 5.9 µM
same,MIC,Aspergillus flavus,783 µM
same,MIC,Fusarium solani,391 µM
same,MIC,Stachybotrys chartarum [7],196 µM
same,MIC,Penicillium chrysogenum,196 µM
same,IC50,L6,3.43 µM
CC(=O)OC[C@H]1OC(OC(C)=O)[C@H](NC(=O)c2cn(C3CC3)c3cc(N4CCN(C(C)=O)CC4)c(F)cc3c2=O)[C@@H](OC(C)=O)[C@@H]1OC(C)=O (stereo not given in full),MIC,Escherichia coli [1],inactive
same,MIC,Escherichia coli [2],inactive
same,MIC,Escherichia coli [3],178 µM
same,MIC,Escherichia coli [4],267 µM
same,MIC,Salmonella enterica,11.1 µM
same,MIC,Pseudomonas aeruginosa,11.1 µM
same,MIC,Staphylococcus aureus [5],inactive
same,MIC,Staphylococcus aureus [6],inactive
same,MIC,Listeria monocytogenes,inactive
same,MIC,Candida albicans,inactive
same,MIC,Aspergillus flavus,712 µM
same,MIC,Fusarium solani,356 µM
same,MIC,Stachybotrys chartarum [7],356 µM
same,MIC,Penicillium chrysogenum,< 5.6 µM
same,IC50,L6,3.62 µM
same,Ratio,Escherichia coli [10],2
COc1c(N2C[C@@H]3CCCN[C@@H]3C2)c(F)cc2c(=O)c(C(=O)O)cn(C3CC3)c12 [MOXIFLOXACIN],MIC,Escherichia coli [1],< 0.5 µM
same,MIC,Escherichia coli [2],< 0.5 µM
same,MIC,Escherichia coli [3],< 0.5 µM
same,MIC,Escherichia coli [4],3.4 µM
same,MIC,Salmonella enterica,< 4.3 µM
same,MIC,Pseudomonas aeruginosa,71.5 µM
same,MIC,Staphylococcus aureus [5],< 0.5 µM
same,MIC,Staphylococcus aureus [6],< 0.5 µM
same,MIC,Listeria monocytogenes,< 0.5 µM
same,MIC,Candida albicans,1.1 µM
same,MIC,Aspergillus flavus,286 µM
same,MIC,Fusarium solani,286 µM
same,MIC,Stachybotrys chartarum [7],2.3 µM
same,MIC,Penicillium chrysogenum,1.1 µM
same,IC50,L6,5.78 µM
COc1c(N2C[C@@H]3CCCN(C(C)=O)[C@@H]3C2)c(F)cc2c(=O)c(C(=O)N[C@H]3C(OC(C)=O)O[C@H](COC(C)=O)[C@@H](OC(C)=O)[C@@H]3OC(C)=O)cn(C3CC3)c12 (stereo not given in full),MIC,Escherichia coli [1],inactive
same,MIC,Escherichia coli [2],162 µM
same,MIC,Escherichia coli [3],162 µM
same,MIC,Escherichia coli [4],485 µM
same,MIC,Salmonella enterica,inactive
same,MIC,Pseudomonas aeruginosa,324 µM
same,MIC,Staphylococcus aureus [5],162 µM
same,MIC,Staphylococcus aureus [6],inactive
same,MIC,Listeria monocytogenes,< 5 µM
same,MIC,Candida albicans,80.9 µM
same,MIC,Aspergillus flavus,162 µM
same,MIC,Fusarium solani,324 µM
same,MIC,Stachybotrys chartarum [7],324 µM
same,MIC,Penicillium chrysogenum,162 µM
same,IC50,L6,5.53 µM
CCn1cc(C(=O)N[C@H]2C(O)O[C@H](CO)[C@@H](O)[C@@H]2O)c(=O)c2cc(F)c(N3CCN(C(C)=O)CC3)cc21 (stereo not given in full),MIC,Escherichia coli [1],239 µM
same,MIC,Escherichia coli [2],inactive
same,MIC,Escherichia coli [3],59.9 µM
same,MIC,Escherichia coli [4],89.8 µM
same,MIC,Salmonella enterica,14.9 µM
same,MIC,Pseudomonas aeruginosa,inactive
same,MIC,Staphylococcus aureus [5],478 µM
same,MIC,Staphylococcus aureus [6],inactive
same,MIC,Listeria monocytogenes,inactive
same,MIC,Candida albicans,59.9 µM
same,MIC,Aspergillus flavus,478 µM
same,MIC,Fusarium solani,239 µM
same,MIC,Stachybotrys chartarum [7],120 µM
same,MIC,Penicillium chrysogenum,120 µM
same,IC50,L6,3.72 µM
same,Ratio,Escherichia coli [8],3
COc1c(N2C[C@@H]3CCCN(C(C)=O)[C@@H]3C2)c(F)cc2c(=O)c(C(=O)N[C@H]3C(O)O[C@H](CO)[C@@H](O)[C@@H]3O)cn(C3CC3)c12 (stereo not given in full),MIC,Escherichia coli [1],207 µM
same,MIC,Escherichia coli [2],207 µM
same,MIC,Escherichia coli [3],828 µM
same,MIC,Escherichia coli [4],310 µM
same,MIC,Salmonella enterica,inactive
same,MIC,Pseudomonas aeruginosa,51.8 µM
same,MIC,Staphylococcus aureus [5],207 µM
same,MIC,Staphylococcus aureus [6],inactive
same,MIC,Listeria monocytogenes,103 µM
same,MIC,Candida albicans,207 µM
same,MIC,Aspergillus flavus,207 µM
same,MIC,Fusarium solani,207 µM
same,MIC,Stachybotrys chartarum [7],1.7 µM
same,MIC,Penicillium chrysogenum,1.7 µM
same,IC50,L6,5.08 µM
same,Ratio,Stachybotrys chartarum [9],100

# — ChEMBL document CHEMBL4765367, “Design, synthesis and antimicrobial evaluation of novel glycosylated-fluoroquinolones derivatives” (Eur J Med Chem, 2020)
